{"source": "ChEMBL document CHEMBL1153527", "about": "“Discovery of a novel series of quinolone and naphthyridine derivatives as potential topoisomerase I inhibitors by scaffold modification” (J Med Chem, 2009)", "key": {"K562": {"tested_on": "K562", "assay": "Cytotoxicity against p53-deficient human K562 cells after 48 hrs by SRB assay", "assay_type": "functional, cell-based", "details": "K562, 48 h"}, "HT-29 [1]": {"tested_on": "HT-29", "assay": "Antitumor activity against human HT-29 cells xenografted in athymic BALB/c nude mouse at 75 mg/kg, ip for 10 days measured after 30 days relative to placebo control", "assay_type": "functional", "details": "route intraperitoneal", "in_short": "(§1)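 Female athymic BALB/c nude mice (35-40 days old, 18-22 g). HT-29 tumours first grown from 1 × 10^7 cells injected s.c. in the axillary fossa, then excised and transplanted. Treatment started at 100-300 mm3. Groups of n=6 were dosed i.p. daily in 400 μL: saline for 10 days, 5 mg/kg for 2 days, or 75/150 mg/kg for 10 days. Caliper volume was V=1/2·a·b². Values are relative to start volume, compared with placebo by Student's t test, and mice were killed on day 30.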"}, "SK-OV-3 [2]": {"tested_on": "SK-OV-3", "assay": "Induction of apoptosis in human SKOV3 cells assessed as morphological changes at 5 ug/mL after 24 hrs by immunostaining", "assay_type": "functional, cell-based", "in_short": "(§2)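 SKOV3 and HT-29 cells were treated with 0.25 or 5 μg/mL for 24 h. Cell morphology was assessed by microscopy after fixation in 4% formaldehyde and Hoechst 33342 staining (10 μg/mL), against an untreated control.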"}, "THP-1": {"tested_on": "THP-1", "assay": "Cytotoxicity against human THP1 cells expressing p53 mutant after 48 hrs by SRB assay", "assay_type": "functional, cell-based", "details": "THP-1, 48 h"}, "SK-OV-3 [3]": {"tested_on": "SK-OV-3", "assay": "Cytotoxicity against human SKOV3 cells after 48 hrs by MTT assay", "assay_type": "functional, cell-based", "details": "SK-OV-3, 48 h", "in_short": "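Cells were seeded at about 5 × 10^3 per well, then given serum-free medium containing 0-10 μM test compound for 48 h at 37 °C. MTT was added at 0.5 mg/mL final for 4 h at 37 °C. Formazan was dissolved in DMSO and OD570 read. IC50 values (50% cell death) came from a fitted log concentration-response curve.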"}, "HT-29 [4]": {"tested_on": "HT-29", "assay": "Cytotoxicity against human HT-29 cells assessed as inhibition of anchorage-dependent colony formation at 5 uM after 14 days", "assay_type": "functional, cell-based", "in_short": "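HT-29 cells were plated at 500 per well and allowed to attach for 24 h. They were then exposed continuously to compound or DMSO for 14 days, with medium replaced every 72 h. Colonies were fixed in 1% formaldehyde/PBS and stained with 0.1% crystal violet.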"}, "HT-29 [5]": {"tested_on": "HT-29", "assay": "Antitumor activity against human HT-29 cells xenografted in athymic BALB/c nude mouse at 150 mg/kg, ip for 10 days measured after 30 days relative to placebo control", "assay_type": "functional", "details": "route intraperitoneal", "in_short": "as §1"}, "A549": {"tested_on": "A549", "assay": "Cytotoxicity against human A549 cells expressing wild type p53 after 48 hrs by SRB assay", "assay_type": "functional, cell-based", "details": "A549, 48 h", "in_short": "(§3)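 Cell lines came from CCRC, Taiwan. Cells were seeded at about 5 × 10^3 per well and left overnight. They were then given serum-free medium containing 0-10 μM compound (0.08-10 μM serial dilutions) for 48 h at 37 °C. Cells were fixed with TCA (10% final), stained with SRB (0.4% final), and the dye was dissolved in 10 mM Tris with A515 read. IC50 was taken from a fitted log concentration-response curve.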"}, "[6]": {"assay": "Cytotoxicity against p53-deficient human Hep3B cells after 48 hrs by SRB assay", "assay_type": "functional, cell-based, Hep 3B2", "in_short": "as §3"}, "HT-29 [7]": {"tested_on": "HT-29", "assay": "Induction of apoptosis in human HT-29 cells assessed as apoptotic cells at 5 ug/mL after 24 hrs by annexin V/propidium iodide-based flow cytometry", "assay_type": "functional", "in_short": "(§4)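 SKOV-3 or HT-29 cells (1-5 × 10^6 cells/mL) were incubated with 0, 5 or 10 μg/mL compound for 24 h. They were then washed and stained with EGFP-Annexin V/PI and analysed immediately by flow cytometry. Annexin V+/PI− cells were scored as apoptotic; PI-permeant cells were scored as necrotic.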"}, "AGS": {"tested_on": "AGS", "assay": "Cytotoxicity against human AGS cells expressing wild type p53 after 48 hrs by SRB assay", "assay_type": "functional, cell-based", "in_short": "as §3"}, "U-937": {"tested_on": "U-937", "assay": "Cytotoxicity against human U937 cells expressing p53 mutant after 48 hrs by SRB assay", "assay_type": "functional, cell-based", "details": "U-937, 48 h"}, "KB": {"tested_on": "KB", "assay": "Cytotoxicity against human KB cells after 48 hrs by MTT assay", "assay_type": "functional, cell-based"}, "HT-29 [8]": {"tested_on": "HT-29", "assay": "Induction of apoptosis in human HT-29 cells assessed as apoptotic cells at 10 ug/mL after 24 hrs by annexin V/propidium iodide-based flow cytometry", "assay_type": "functional", "in_short": "as §4"}, "Mus musculus [9]": {"tested_on": "Mus musculus", "assay": "Toxicity in athymic BALB/c nude mouse xenografted with human HT-29 cells assessed as change in body weight at 150 mg/kg, ip for 10 days measured after 30 days", "assay_type": "organism-based", "parameters": "dose 150 mg/kg, route intraperitoneal", "details": "in vivo, 720 h", "in_short": "(§5)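 Nude mouse HT-29 xenograft model as above: female athymic BALB/c, 18-22 g, n=6 per group. Dosing was i.p. daily in 400 μL for 10 consecutive days at 75 or 150 mg/kg, with saline controls. Body weight and tumour volume were recorded every 4 days, and the study ended on day 30. Weights were compared with controls by Student's t test.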"}, "SK-OV-3 [10]": {"tested_on": "SK-OV-3", "assay": "Induction of apoptosis in human SKOV3 cells assessed as apoptotic cells at 5 ug/mL after 24 hrs by annexin V/propidium iodide-based flow cytometry", "assay_type": "functional", "in_short": "as §4"}, "HT-29 [11]": {"tested_on": "HT-29", "assay": "Induction of apoptosis in human HT-29 cells assessed as increase in accumulation at sub-G1 phase at 1 uM after 48 hrs by flow cytometry", "assay_type": "functional", "in_short": "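HT-29 cells were exposed to vehicle or 1, 5 or 10 μM compound for 6, 12, 24 or 48 h. Floating and attached cells were collected, fixed in 70% ethanol and treated with 0.1% Triton X-100. They were stained with PI at 50 μg/mL plus RNaseA at 50 μg/mL for 30 min at room temperature in the dark. FL2 DNA content was read on 10000 cells by flow cytometry. The sub-G1 fraction was taken as apoptotic.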"}, "SK-OV-3 [12]": {"tested_on": "SK-OV-3", "assay": "Induction of apoptosis in human SKOV3 cells assessed as morphological changes at 0.25 ug/mL after 24 hrs by immunostaining", "assay_type": "functional, cell-based", "in_short": "as §2"}, "PC-3": {"tested_on": "PC-3", "assay": "Cytotoxicity against p53-deficient human PC3 cells after 48 hrs by SRB assay", "assay_type": "functional, cell-based", "details": "PC-3, 48 h", "in_short": "as §3"}, "Mus musculus [13]": {"tested_on": "Mus musculus", "assay": "Toxicity in athymic BALB/c nude mouse xenografted with human HT-29 cells assessed as morbidity at 75 mg/kg, ip for 10 days measured after 30 days", "assay_type": "organism-based", "parameters": "dose 75 mg/kg, route intraperitoneal", "details": "in vivo, 720 h", "in_short": "as §5"}, "HeLa": {"tested_on": "HeLa", "assay": "Cytotoxicity against p53-deficient human HeLa cells after 48 hrs by SRB assay", "assay_type": "functional, cell-based", "in_short": "as §3"}, "Mus musculus [14]": {"tested_on": "Mus musculus", "assay": "Toxicity in athymic BALB/c nude mouse xenografted with human HT-29 cells assessed as morbidity at 150 mg/kg, ip for 10 days measured after 30 days", "assay_type": "organism-based", "parameters": "dose 150 mg/kg, route intraperitoneal", "details": "in vivo, 720 h", "in_short": "as §5"}}, "note": "Active and inactive are the calls of the source. The rule behind the calls is not given here."}
{"smiles": "CCn1cc(-c2nc3ccc([N+](=O)[O-])cc3o2)c(=O)c2cc(F)c(N3CCNC(C)C3)c(F)c21", "note": "(configuration not stated)", "values": [{"measurement": "IC50", "setting": "K562", "result": 4600, "unit": "nM"}, {"measurement": "Activity", "setting": "HT-29 [1]", "result": 52, "unit": "%"}, {"measurement": "Activity", "setting": "SK-OV-3 [2]", "result": "Active"}, {"measurement": "IC50", "setting": "THP-1", "result": 3500, "unit": "nM"}, {"measurement": "IC50", "setting": "SK-OV-3 [3]", "result": 0.55, "unit": "µg/mL"}, {"measurement": "Activity", "setting": "HT-29 [4]", "result": "Active"}, {"measurement": "Activity", "setting": "HT-29 [5]", "result": 65, "unit": "%"}, {"measurement": "GI50", "setting": "A549", "result": 800, "unit": "nM"}, {"measurement": "IC50", "setting": "A549", "result": 1500, "unit": "nM"}, {"measurement": "GI50", "setting": "[6]", "result": 1500, "unit": "nM"}, {"measurement": "IC50", "setting": "[6]", "result": 3900, "unit": "nM"}, {"measurement": "Activity", "setting": "HT-29 [7]", "result": 23.5, "unit": "%"}, {"measurement": "GI50", "setting": "AGS", "result": 700, "unit": "nM"}, {"measurement": "IC50", "setting": "AGS", "result": 3500, "unit": "nM"}, {"measurement": "IC50", "setting": "U-937", "result": 1400, "unit": "nM"}, {"measurement": "IC50", "setting": "KB", "result": 600, "unit": "nM"}, {"measurement": "Activity", "setting": "HT-29 [8]", "result": 35.9, "unit": "%"}, {"measurement": "Activity", "setting": "Mus musculus [9]", "result": "Non-toxic"}, {"measurement": "Activity", "setting": "SK-OV-3 [10]", "result": 7.4, "unit": "%"}, {"measurement": "Activity", "setting": "HT-29 [11]", "result": 35.5, "unit": "%"}, {"measurement": "Activity", "setting": "SK-OV-3 [12]", "result": "Active"}, {"measurement": "GI50", "setting": "PC-3", "result": 3300, "unit": "nM"}, {"measurement": "IC50", "setting": "PC-3", "result": 4200, "unit": "nM"}, {"measurement": "Activity", "setting": "Mus musculus [13]", "result": "Non-toxic"}, {"measurement": "GI50", "setting": "HeLa", "result": 1100, "unit": "nM"}, {"measurement": "IC50", "setting": "HeLa", "result": 2400, "unit": "nM"}, {"measurement": "Activity", "setting": "Mus musculus [14]", "result": "Non-toxic"}]}
